Assay outcomes (PubChem)
RGS7-Gao = human RGS7-Galphao interaction regulation; P09471; Multiplexed bead flow cytometry, RGS7-Galphao binding; actives lie on both sides; binding response (% of control), % at 10 µM; 0.35% of 220,000 active; AID 1439; in the data active = binding response below about 49% or above about 150%; inconclusive = no clear call, values can overlap the other calls; inactive = in between;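 note: fluorescent Galphao held in activated GDP-AlF4 state binding bead-coupled RGS7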
ABCB1 inh = blocks JC-1 efflux by human ABCB1 transporter | CCRF-Adr cells, flow cytometry | inhibition, % at 6.6 µM | 0.067% of 190,000 active | AID 1326; in the data active = inhibition above about 40%;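 note: 0% = vehicle and 100% = reference inhibitor; higher value means more JC-1 retained so stronger ABCB1 efflux block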
ABCG2 inh = blocks JC-1 efflux by human ABCG2 transporter. Q9UNQ0. IgMXP3 cells, flow cytometry. inhibition, % at 6.6 µM. 0.1% of 190,000 active. AID 1325;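 active = inhibition above 80%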;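 note: 0% = DMSO and 100% = nicardipine control wells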
Target sequence (Q9UNQ0 whole entry, looked up): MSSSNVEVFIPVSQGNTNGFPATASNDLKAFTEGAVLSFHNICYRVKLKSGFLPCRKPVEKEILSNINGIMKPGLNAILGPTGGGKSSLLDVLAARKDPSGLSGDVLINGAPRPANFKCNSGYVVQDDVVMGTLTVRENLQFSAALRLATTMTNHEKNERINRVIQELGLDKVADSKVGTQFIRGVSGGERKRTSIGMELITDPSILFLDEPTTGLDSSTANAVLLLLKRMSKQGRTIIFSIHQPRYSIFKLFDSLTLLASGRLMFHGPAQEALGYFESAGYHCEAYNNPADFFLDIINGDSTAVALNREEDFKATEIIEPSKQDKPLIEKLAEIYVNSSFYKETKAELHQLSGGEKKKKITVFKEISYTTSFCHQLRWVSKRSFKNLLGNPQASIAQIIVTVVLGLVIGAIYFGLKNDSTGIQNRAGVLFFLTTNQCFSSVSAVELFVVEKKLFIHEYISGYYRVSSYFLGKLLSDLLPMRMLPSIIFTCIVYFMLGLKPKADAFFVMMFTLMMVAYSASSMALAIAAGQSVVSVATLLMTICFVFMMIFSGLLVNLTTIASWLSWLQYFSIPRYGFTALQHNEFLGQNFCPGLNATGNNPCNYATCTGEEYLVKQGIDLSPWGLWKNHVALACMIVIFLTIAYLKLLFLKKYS
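Times: 10 min at 25 °C | Test system: Two drug-resistant human cell lines, ABCG2 and ABCB1 | Quantity: 3 million cells/mL final, two lines in 1:1 ratio | Signal: Flow cytometry, 530 nm JC-1 signal | Dosing: Compound at 6.6 µM | Controls: Nicardipine and DMSO wells | Reagent: JC-1 as fluorescent efflux pump substrate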
RGS4-Gao reg = human RGS4-Galphao interaction regulation | P09471 | Multiplexed bead flow cytometry, RGS4-Galphao binding; actives lie on both sides | binding response (% of control), % at 10 µM | 0.33% of 220,000 active | AID 1415; in the data active = binding response below about 49% or above about 150%; inactive = in between;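 note: fluorescent Galphao activated with aluminum fluoride binding bead-coupled RGS4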
RGS8-Gao = modulates binding of RGS8 to human Galphao. P09471. AID 1423. 0.34% of 220,000 active. response (percent of control binding), % at 10 µM. multiplexed bead flow cytometry; actives lie on both sides; in the data active = response below about 60% or above about 140%; inactive = in between;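 note: Galphao activated as the GDP aluminium fluoride complex binding bead-coupled RGS8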
RGS16-Gao = RGS16-Galphao interaction regulator (human); binding response (% of control), % at 10 µM; bead-based flow cytometry RGS16-Galphao binding, fluorescence; actives lie on both sides; O15492+P09471; 0.38% of 220,000 active;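 note: Galphao activated by GDP with aluminum fluoride before binding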
RGS-Gao = RGS4-Galphao interaction regulator (human); shares compounds with RGS16-Gao; multiplexed bead flow cytometry, RGS–Galpha-o binding; RGS4–Galpha-o binding response, % at 10 µM; 99% of 1,600 active; AID 1504;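 note: fluorescently labeled Galpha-o bound to GDP with aluminium fluoride binding biotinylated RGS beads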
Biotin-avidin = interferes with biotinylated probe binding to avidin beads; shares compounds with RGS16-Gao; streptavidin beads, fluorescein-biotin binding, flow cytometry; inhibition, % at 10 µM; 1,700 tested, under 10 active;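 active = inhibition above 50%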;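 note: median green fluorescence of gated singlet beads compared with DMSO control wells; 0% = DMSO wells and 100% = complete loss of bead fluorescence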
RGS8-Gao confirm = confirmation of regulators of human RGS8-Galphao interaction. 3% of 1,700 active. binding response (% of control), % at 10 µM. bead-based flow cytometry RGS8-Galphao binding, fluorescence; actives lie on both sides. shares compounds with RGS16-Gao; in the data active = binding response below about 72% or above about 130%; inactive = in between;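 note: Galphao activated as GDP AlF4 complex before binding bead RGS8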
RGS7-Gao confirm = RGS7-Galphao interaction regulation, single point confirmation | shares compounds with RGS16-Gao | bead-based flow cytometry RGS7-Galphao binding; actives lie on both sides | response (percent of control binding), % at 10 µM | 7.8% of 1,700 active | AID 1837; in the data active = response below about 75% or above about 130%; inactive = in between;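 note: fluorescent Galphao activated with GDP and aluminum fluoride binding bead-coupled RGS7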
RGS16-Gao single = confirmation of regulators of human RGS16-Galphao interaction; shares compounds with RGS16-Gao; bead-based flow cytometry, RGS16-Galphao binding; actives lie on both sides; response (% of control binding), % at 10 µM; 4% of 1,700 active; AID 1838; in the data active = response below about 74% or above about 130%; inactive = in between;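 note: Galphao activated as the GDP aluminium fluoride complex binding bead-coupled RGS16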
RGS4-Gao confirm = RGS4-Galphao interaction regulation, single point confirmation; AID 1840; 4% of 1,700 active; shares compounds with RGS16-Gao; binding response (% of control), % at 10 µM; RGS4-Galphao binding, multiplexed bead flow cytometry; actives lie on both sides; in the data active = binding response below about 74% or above about 130%; inactive = in between
RGS19-Gao single = confirmation of regulators of human RGS19-Galphao interaction | shares compounds with RGS16-Gao | bead-based flow cytometry RGS19-Galphao binding; actives lie on both sides | response (percent of control binding), % at 10 µM | 5% of 1,700 active | AID 1841; in the data active = response below about 50% or above about 160%; inactive = in between;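 note: 100% = no compound control and 0% = blank background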
The depositor's hits bear a star; [ ] = another dose, or the depositor's remark. Rows were chosen to be rich in hits. Some 0.83% of all compounds tested hit in one or more screens of this group. Unless noted, the rule behind the calls is not given here.

For CC1CCCC(C)N1S(=O)(=O)c1ccc(S(=O)(=O)NCc2ccccc2)cc1 (stereo not given) the results were RGS7-Gao 92, ABCB1 inh 1, ABCG2 inh -1, RGS4-Gao reg 90, RGS8-Gao 71, RGS16-Gao 22*, RGS-Gao 90*, Biotin-avidin 1, RGS8-Gao confirm 96, RGS7-Gao confirm 103, RGS16-Gao single 99, RGS4-Gao confirm 99 and RGS19-Gao single 110.
For COCCNC(=O)c1ccc(CN2CCc3ccccc3C2)cc1 the results were RGS7-Gao 108, ABCB1 inh 0, ABCG2 inh -5, RGS4-Gao reg 107, RGS8-Gao 101 and RGS16-Gao 100.
`N#C/C(=C(/O)CSc1nnc(Cc2cccs2)n1C1CCCCC1)c1nc2ccccc2[nH]1` gave RGS7-Gao 46*, ABCB1 inh 0, ABCG2 inh 1, RGS4-Gao reg 33*, RGS8-Gao 51*, RGS16-Gao -53, Biotin-avidin 0, RGS8-Gao confirm 113, RGS7-Gao confirm 109, RGS16-Gao single 111, RGS4-Gao confirm 109 and RGS19-Gao single 93.
N#Cc1c(-c2ccccc2)nc(N2CCCCCC2)[nH]c1=O was read as RGS7-Gao 88, ABCB1 inh 0, ABCG2 inh 2, RGS4-Gao reg 86, RGS8-Gao 82, RGS16-Gao 15*, RGS-Gao 86*, Biotin-avidin 0, RGS8-Gao confirm 101, RGS7-Gao confirm 104, RGS16-Gao single 104, RGS4-Gao confirm 103 and RGS19-Gao single 95.
O=C(NCCS(=O)CCNC(=O)C(F)(F)F)C(F)(F)F was read as RGS7-Gao 94, ABCB1 inh -1, ABCG2 inh -9, RGS4-Gao reg 98, RGS8-Gao 103 and RGS16-Gao 113.
Screening COc1ccccc1N(C)S(=O)(=O)c1ccc(C(=O)OCC(=O)N2CCC2)cc1 returned RGS7-Gao 96, ABCB1 inh 0, ABCG2 inh 3, RGS4-Gao reg 98, RGS8-Gao 100 and RGS16-Gao 101.
`Cc1ccc(C(=O)COC(=O)c2cc(Cl)nc3ccccc23)cc1C` gave RGS7-Gao 118, ABCB1 inh 1, ABCG2 inh 5, RGS4-Gao reg 130, RGS8-Gao 158*[activator], RGS16-Gao 805 and RGS-Gao 130*.
COc1cccc(NC(=O)C(Cc2ccccc2)n2cccc2)c1 (stereo not given) was read as RGS7-Gao inconclusive, RGS4-Gao reg 99, RGS8-Gao 98 and RGS16-Gao 100.
